From paper PMC9263996 (iScience, 2022)
“Also recorded” adds a separate entry of the source.

Assays:
MaltOBP24 [1] = assay: Fluorescence-quenching spectra assay, MaltOBP24; format: binding, Monochamus alternatus; settings: for quenching mechanism of the interaction with MaltOBP24: change of Ksv with temperature 289–298 K, neutral pH
DhelOBP10 [2] = target: T1, DhelOBP10 (Dastarcus helophoroides, UniProt A0A1I9HZP4); assay: Competitive fluorescence-binding assay with 1-NPN probe, recombinant DhelOBP10; settings: for Ki: DhelOBP10 Ki (dissociation constant), 1-NPN competition, mean ± SEM
T1 sequence (A0A1I9HZP4 20-220): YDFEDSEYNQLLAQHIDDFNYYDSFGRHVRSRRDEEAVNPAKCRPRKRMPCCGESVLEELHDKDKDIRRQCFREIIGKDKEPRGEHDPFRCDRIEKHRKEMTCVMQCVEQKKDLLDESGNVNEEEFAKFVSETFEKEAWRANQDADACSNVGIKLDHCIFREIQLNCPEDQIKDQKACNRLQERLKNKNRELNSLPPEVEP
In short: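 Recombinant signal-peptide-free DhelOBP10 from E. coli (pET-32b; 1 mM IPTG induction, 12 h at 16°C), dialysed into Tris pH 7.4 or 5.0. […] Ligands (1 mM methanol stock) were added to 0–20 μM; Ki = IC50/(1+[1-NPN]/K1-NPN). Mean ± SEM.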

MaltOBP24 [3] = target: T2, MaltOBP24 (Monochamus alternatus, UniProt A0A1I9HZN3); assay: Competitive fluorescence-binding assay with 1-NPN probe, recombinant MaltOBP24; settings: MaltOBP24 Ki (dissociation constant), 1-NPN competition, mean ± SEM
T2 sequence (A0A1I9HZN3 1-169): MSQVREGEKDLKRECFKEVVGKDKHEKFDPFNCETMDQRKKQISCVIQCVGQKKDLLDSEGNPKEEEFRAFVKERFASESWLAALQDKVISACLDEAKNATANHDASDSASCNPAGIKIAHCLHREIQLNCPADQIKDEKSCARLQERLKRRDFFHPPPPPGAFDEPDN

M. alternatus adults = assay: Y-tube olfactometer binary choice assay, M. alternatus adults; format: in vivo, Monochamus alternatus; settings: for behavioral response of M. alternatus adults in Y-tube: untreated adults, in words
In short: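 Field-collected adults kept singly at 25°C on fresh pine twigs. RNAi: 1 μg dsMaltOBP24 or dsGFP injected into the frons of 4-day-old adults under CO₂ narcosis, with non-injected controls, and tested 4 days later. Y-tube with 40 cm stem, 30 cm arms at 60°, airflow 300 mL/min. Odour was 10 µL of 100-fold paraffin-oil dilution versus paraffin oil. Insects had 5 min; ≥30 per sex, each tested once; Chi-square.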

DhelOBP10 [4] = target: T1, DhelOBP10; assay: Fluorescence-quenching spectra assay, DhelOBP10; format: binding; settings: for ΔS (entropy change): DhelOBP10, pH 7.4; for ΔH (enthalpy change): DhelOBP10, pH 7.4, 289 and 298 K; for Kd: Ka (apparent association constant); for quenching mechanism of the interaction with DhelOBP10: change of Ksv with temperature 289–298 K, neutral pH; for main acting force between ligand and DhelOBP10: from signs of ΔH and ΔS
In short: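 Intrinsic fluorescence of 2 μM recombinant DhelOBP10 in 30 mM Tris-HCl (pH 7.4 or 5.0): excitation 289 nm, slits 15/10 nm, scan 300–500 nm. Ligand aliquots came from 1 mM stock, at 289 and 298 K. Ksv and Kq were taken from Stern–Volmer fits, Ka and n from double-log plots, and ΔG, ΔH, ΔS from thermodynamic equations to assign binding force.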

D. helophoroides adults = assay: Y-tube olfactometer binary choice assay, D. helophoroides adults; format: in vivo, Dastarcus helophoroides; settings: for attraction to D. helophoroides after silencing DhelOBP10: RNAi, compared with non-injected and dsGFP controls; for behavioral response of D. helophoroides adults in Y-tube: untreated adults, in words
In short: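 Adults reared at 25°C on an artificial diet. RNAi: 4-day-old adults given 300 ng dsDhelOBP10 or dsGFP into the frons, with non-injected controls, and tested 4 days later. Y-tube with 15 cm stem, 12 cm arms at 75°, airflow 300 mL/min per arm. Odour was 10 µL of 100-fold paraffin-oil dilution on filter paper versus paraffin oil. Insects had 5 min; arms swapped; ≥60 insects (30 per sex), each tested once; Chi-square.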

Compound	quenching mechanism of the interaction with MaltOBP24 (MaltOBP24 [1])	Ki (DhelOBP10 [2]; pH5.0) [µM]	Ki (DhelOBP10 [2]; pH7.4) [µM]	Ki (MaltOBP24 [3]; pH5.0) [µM]	Ki (MaltOBP24 [3]; pH7.4) [µM]	behavioral response of M. alternatus adults in Y-tube (M. alternatus adults)	Ka (apparent association constant) (MaltOBP24 [1]; MaltOBP24, pH 7.4, 289 K)	Kq (bimolecular quenching constant) (MaltOBP24 [1]; MaltOBP24, pH 7.4, 289 K) [M⁻¹ s⁻¹]	Ksv (quenching constant) (MaltOBP24 [1]; MaltOBP24, pH 7.4, 289 K)	ΔS (entropy change) (DhelOBP10 [4])	Kq (bimolecular quenching constant) (DhelOBP10 [4]; DhelOBP10, pH 7.4, 289 K) [M⁻¹ s⁻¹]	Ksv (quenching constant) (DhelOBP10 [4]; DhelOBP10, pH 7.4, 289 K)	n (number of binding sites) (DhelOBP10 [4]; DhelOBP10, pH 7.4, 289 K)	ΔG (free energy change) (DhelOBP10 [4]; DhelOBP10, pH 7.4, 289 K)	Kq (bimolecular quenching constant) (DhelOBP10 [4]; DhelOBP10, pH 7.4, 298 K) [M⁻¹ s⁻¹]	Ksv (quenching constant) (DhelOBP10 [4]; DhelOBP10, pH 7.4, 298 K)	n (number of binding sites) (DhelOBP10 [4]; DhelOBP10, pH 7.4, 298 K)	ΔG (free energy change) (DhelOBP10 [4]; DhelOBP10, pH 7.4, 298 K)	quenching mechanism of the interaction with DhelOBP10 (DhelOBP10 [4])	behavioral response of D. helophoroides adults in Y-tube (D. helophoroides adults)	other results
(+)-α-pinene	dynamic quenching	–	–	–	–	–	–	–	–	–	–	–	–	–	–	–	–	–	–	–	–
C=CC(=C)CCC=C(C)C [myrcene]	–	3.93 ± 0.71	28.7 ± 1.12	22.4 ± 2.29	24.3 ± 3.95	–	–	–	–	–	–	–	–	–	–	–	–	–	–	–	–
C=C1CC[C@H]2O[C@]2(C)CC[C@@H]2[C@@H]1CC2(C)C [(−)-caryophyllene oxide]	–	3.65 ± 0.34	15.7 ± 1.26	38.5 ± 3.44	24.2 ± 1.94	–	–	–	–	–	–	–	–	–	–	–	–	–	–	–	–
C=C1C2CCC(C2)C1(C)C (stereo not drawn) [camphene]	–	8.29 ± 1.99	24.5 ± 2.44	> 50	22.1 ± 3.21	–	–	–	–	–	–	–	–	–	–	–	–	–	–	–	–
CC1=CCC2C(C1)C2(C)C (stereo not drawn) [3-carene]	static quenching	13.9 ± 2.91	14.5 ± 2.61	23.5 ± 2.33	3.31 ± 0.68	did not affect their behavior	9,394,307.39 L·mol^−1	2.4156e+12	24,156 ± 442.5 L·mol^−1	42.1 J/(mol·K)	3.524e+11	3,524 ± 122.4 L·mol^−1	0.9999 ± 0.0605	−19,760.09 J·mol^−1	2.97e+11	2,970 ± 15.32 L·mol^−1	0.9088 ± 0.0218	−17,960.72 J·mol^−1	static quenching	significant preference	Ka (apparent association constant) (MaltOBP24 [1]; MaltOBP24, pH 7.4, 298 K): 3,347,243.70 L·mol^−1; Kq (bimolecular quenching constant) (MaltOBP24 [1]; MaltOBP24, pH 7.4, 298 K): 1.8949e+12 M⁻¹ s⁻¹; Ksv (quenching constant) (MaltOBP24 [1]; MaltOBP24, pH 7.4, 298 K): 18,949 ± 876.5 L·mol^−1; ΔH (enthalpy change) (DhelOBP10 [4]): −7,595.91 J·mol^−1; Kd (DhelOBP10 [4]; DhelOBP10, pH 7.4, 289 K): 268 µM; Kd (DhelOBP10 [4]; DhelOBP10, pH 7.4, 298 K): 711 µM; main acting force between ligand and DhelOBP10 (DhelOBP10 [4]): electrostatic force; attraction to D. helophoroides after silencing DhelOBP10 (D. helophoroides adults): significantly lower attraction index
CC1=CCC(=C(C)C)CC1 [α-terpinolene]	static quenching	–	–	–	–	did not affect their behavior	5,449,703.40 L·mol^−1	2.5179e+12	25,179 ± 659.6 L·mol^−1	0.008678 kcal/mol	5.736e+11	5,736 ± 153.1 L·mol^−1	1.0321 ± 0.0670	−21,851.44 J·mol^−1	2.139e+11	2,139 ± 58.09 L·mol^−1	0.9823 ± 0.1034	−18,944.55 J·mol^−1	static quenching	did not show preference	Ka (apparent association constant) (MaltOBP24 [1]; MaltOBP24, pH 7.4, 298 K): 2,525,092.74 L·mol^−1; Kq (bimolecular quenching constant) (MaltOBP24 [1]; MaltOBP24, pH 7.4, 298 K): 2.0347e+12 M⁻¹ s⁻¹; Ksv (quenching constant) (MaltOBP24 [1]; MaltOBP24, pH 7.4, 298 K): 20,347 ± 501.6 L·mol^−1; Ka (apparent association constant) (DhelOBP10 [4]; DhelOBP10, pH 7.4, 289 K): 8,904.93 L·mol^−1; ΔH (enthalpy change) (DhelOBP10 [4]): −11,356.86 J·mol^−1; Ka (apparent association constant) (DhelOBP10 [4]; DhelOBP10, pH 7.4, 298 K): 2,093.14 L·mol^−1; main acting force between ligand and DhelOBP10 (DhelOBP10 [4]): electrostatic force
CC12CCC(CC1=O)C2(C)C (stereo not drawn) [camphor]	–	9.09 ± 1.7	33.8 ± 1.04	> 50	> 50	–	–	–	–	–	–	–	–	–	–	–	–	–	–	–	–
C=C(C)[C@H]1CC=C(C)CC1 [R-(+)-limonene]	dynamic quenching	–	–	–	–	did not affect their behavior	–	–	–	0.01114 kcal/mol	6.287e+11	6,287 ± 91.45 L·mol^−1	0.9715 ± 0.0292	−20,458.37 J·mol^−1	4.016e+11	4,016 ± 108.1 L·mol^−1	0.9324 ± 0.0422	−18,738.30 J·mol^−1	static quenching	significant preference	ligand-binding affinity with DhelOBP10 (class) (DhelOBP10 [2]; fluorescence binding combined with quenching): high (high if the Ki values <20 μM); Ka (apparent association constant) (DhelOBP10 [4]; DhelOBP10, pH 7.4, 289 K): 4,986.95 L·mol^−1; ΔH (enthalpy change) (DhelOBP10 [4]): −6,986.94 J·mol^−1; Ka (apparent association constant) (DhelOBP10 [4]; DhelOBP10, pH 7.4, 298 K): 1,925.95 L·mol^−1; attraction to D. helophoroides after silencing DhelOBP10 (D. helophoroides adults): not altered
(+)-fenchone	static quenching	–	–	–	–	significantly attracted; also recorded: could attract adults	3,312,799.36 L·mol^−1	2.4531e+12	24,531 ± 303.9 L·mol^−1	0.01694 kcal/mol	3.742e+11	3,742 ± 92.59 L·mol^−1	0.9404 ± 0.0271	−18,347.45 J·mol^−1	2.913e+11	2,913 ± 190.8 L·mol^−1	0.9471 ± 0.0676	−18,846.32 J·mol^−1	static quenching	significantly attracted; also recorded: significant preference	attraction index to M. alternatus after silencing MaltOBP24 (M. alternatus adults; RNAi, compared with non-injected and dsGFP controls): significantly decreased; Ka (apparent association constant) (MaltOBP24 [1]; MaltOBP24, pH 7.4, 298 K): 2,154,595.09 L·mol^−1; Kq (bimolecular quenching constant) (MaltOBP24 [1]; MaltOBP24, pH 7.4, 298 K): 1.4813e+12 M⁻¹ s⁻¹; Ksv (quenching constant) (MaltOBP24 [1]; MaltOBP24, pH 7.4, 298 K): 14,813 ± 141.8 L·mol^−1; Ka (apparent association constant) (DhelOBP10 [4]; DhelOBP10, pH 7.4, 289 K): 2,071.51 L·mol^−1; Ka (apparent association constant) (DhelOBP10 [4]; DhelOBP10, pH 7.4, 298 K): 2,011.77 L·mol^−1; main acting force between ligand and DhelOBP10 (DhelOBP10 [4]): hydrophobic; attraction to D. helophoroides after silencing DhelOBP10 (D. helophoroides adults): significantly decreased
CC1=CC[C@@H]2[C@@H]3[C@H]1[C@@]2(C)CCCC3(C)C [(+)-α-longipinene]	–	–	–	–	–	–	–	–	–	–	–	–	–	–	–	–	–	–	dynamic quenching	–	–
